Activity calls are given as the source filed them. The rule behind the calls is not given here.

Here are results for one compound from ChEMBL document CHEMBL5329211, “Selective isoxazolopyrimidine PAT1 (SLC26A6) inhibitors for therapy of intestinal disorders” (RSC Med Chem, 2023).

Data set [1] is described as follows: In vivo inhibition of PAT1 in intestinal closed-loop CD-1 mouse model assessed as reduction in loop weight/length ratio in ileum measured for 30 mins. In kind it is functional. The following applies: 0.5 h. Put shortly: (§1)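 Mice (wild-type CD1 or homozygous F508del CF, 10-16 wk, both sexes) fasted 24 h with free access to 5% dextrose water. Under isoflurane at 36-38 °C, 2-3 ileal loops (2-3 cm) were tied off and injected with 100 µL PBS pH 7.4 containing 30 µM inhibitor, 10 µM tenapanor or 0.1% DMSO vehicle. Loops removed at 0 or 30 min in separate mice; length and weight measured for fluid absorption. One-way ANOVA with Newman-Keuls.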

Data set [2] is described as follows: Cytotoxicity against rat FRT cells assessed as reduction in cell viability at 10 uM incubated for 24 hrs by alamar blue staining based analysis. In kind it is toxicity. The method, boiled down: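 FRT cells seeded 20,000/well and grown 24 h, then exposed to compound at 10 μM for 24 h. Vehicle control 0.1% DMSO, positive control 20% DMSO. Viability read by Alamar Blue.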
On the technique in general: The colour change of resazurin is a common sign of viable cells or microbes.

The nature of data set [3]: In vivo inhibition of PAT1 in intestinal closed-loop CD-1 mouse model harboring CFTR delF508/delF508 mutant assessed as reduction in loop fluid volume in ileum measured for 30 mins. In kind it is functional. The following applies: 0.5 h. The method, boiled down: as §1
The target in data set [4] is T1, Anoctamin-1 (Homo sapiens) (UniProt Q5XXA6).
T1 sequence (whole entry): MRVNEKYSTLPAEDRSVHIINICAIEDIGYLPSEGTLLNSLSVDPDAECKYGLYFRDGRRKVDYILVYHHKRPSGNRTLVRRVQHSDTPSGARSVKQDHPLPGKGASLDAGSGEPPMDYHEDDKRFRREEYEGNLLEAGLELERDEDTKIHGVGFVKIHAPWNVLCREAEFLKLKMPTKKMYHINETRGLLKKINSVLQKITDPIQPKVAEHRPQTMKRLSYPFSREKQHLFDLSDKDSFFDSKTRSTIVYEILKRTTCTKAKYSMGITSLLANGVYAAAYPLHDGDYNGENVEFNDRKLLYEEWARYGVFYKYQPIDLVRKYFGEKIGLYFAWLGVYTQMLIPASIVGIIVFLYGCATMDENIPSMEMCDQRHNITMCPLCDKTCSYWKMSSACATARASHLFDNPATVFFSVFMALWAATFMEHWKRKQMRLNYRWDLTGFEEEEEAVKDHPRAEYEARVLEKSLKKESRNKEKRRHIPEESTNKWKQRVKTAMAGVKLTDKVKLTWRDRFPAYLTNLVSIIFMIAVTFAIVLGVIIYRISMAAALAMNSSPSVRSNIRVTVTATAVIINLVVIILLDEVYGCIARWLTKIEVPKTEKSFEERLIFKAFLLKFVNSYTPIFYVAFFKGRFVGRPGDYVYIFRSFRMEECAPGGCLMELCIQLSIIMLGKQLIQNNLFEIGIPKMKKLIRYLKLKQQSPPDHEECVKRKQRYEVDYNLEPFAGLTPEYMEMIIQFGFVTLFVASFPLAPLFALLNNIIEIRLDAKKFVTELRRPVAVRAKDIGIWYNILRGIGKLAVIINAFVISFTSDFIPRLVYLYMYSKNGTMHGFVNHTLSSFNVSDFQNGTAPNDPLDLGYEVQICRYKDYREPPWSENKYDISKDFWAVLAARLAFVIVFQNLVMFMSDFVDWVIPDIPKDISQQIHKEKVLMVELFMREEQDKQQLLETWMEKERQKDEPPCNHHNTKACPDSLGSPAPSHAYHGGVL
The data set is described as follows: Inhibition of TMEM16A (unknown origin).

Data set [5] concerns Mus musculus. Kind of data set: In vivo inhibition of PAT1 in intestinal closed-loop CD-1 mouse model harboring CFTR delF508/delF508 mutant assessed as reduction in loop weight/length ratio in ileum measured for 30 mins. In kind it is functional, organism-based. Put shortly: as §1
The test system of data set [6] is Mus musculus. The data set is described as follows: In vivo inhibition of PAT1 in intestinal closed-loop CD-1 mouse model assessed as reduction in loop fluid volume in ileum measured for 30 mins. It counts as functional, organism-based. The method, boiled down: as §1
A further data set addresses T2, Pendrin (Homo sapiens) (UniProt O43511).
T2 sequence (whole entry): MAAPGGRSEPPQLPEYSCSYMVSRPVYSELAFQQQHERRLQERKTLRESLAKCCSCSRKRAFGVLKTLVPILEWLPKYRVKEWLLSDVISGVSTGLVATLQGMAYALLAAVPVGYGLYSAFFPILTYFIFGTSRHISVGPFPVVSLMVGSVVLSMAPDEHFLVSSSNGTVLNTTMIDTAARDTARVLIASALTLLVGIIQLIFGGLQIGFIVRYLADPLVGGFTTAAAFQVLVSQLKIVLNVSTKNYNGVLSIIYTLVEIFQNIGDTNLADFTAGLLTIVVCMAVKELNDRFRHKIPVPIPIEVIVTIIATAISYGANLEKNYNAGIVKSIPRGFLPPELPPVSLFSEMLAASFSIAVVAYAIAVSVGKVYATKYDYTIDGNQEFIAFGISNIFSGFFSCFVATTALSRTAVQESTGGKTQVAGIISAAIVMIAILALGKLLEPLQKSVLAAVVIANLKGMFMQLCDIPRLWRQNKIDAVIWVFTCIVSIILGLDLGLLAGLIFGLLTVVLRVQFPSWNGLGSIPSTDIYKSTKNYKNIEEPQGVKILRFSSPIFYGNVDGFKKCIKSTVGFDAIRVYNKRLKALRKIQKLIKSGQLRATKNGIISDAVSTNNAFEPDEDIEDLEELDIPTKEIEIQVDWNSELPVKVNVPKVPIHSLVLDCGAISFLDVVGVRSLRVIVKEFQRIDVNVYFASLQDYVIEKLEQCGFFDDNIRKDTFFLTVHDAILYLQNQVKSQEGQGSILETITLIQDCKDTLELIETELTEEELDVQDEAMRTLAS
The data set is described as follows: Inhibition of SLC26A4 (unknown origin) expressed in rat FRT cells coexpressing YFP halide-sensing protein assessed as iodide-chloride exchange at 25 uM incubated for 2 sec by fluorescence quenching analysis. In kind it is cell-based.

Consider `CCOC(=O)c1nc(N(C)Cc2ccccc2)c2c(C)noc2n1`, for which the “inhibition (INH)” value in data set [1] and in data set [3] was more than 90% throughout. Also, the Activity result in data set [2] was “Non-Toxic”. Besides, the inhibition entry (in data set [4]; on Pendrin (Homo sapiens)) was “inactive” each time. Further, the inhibition result in the data set with Mus musculus [5] and with Mus musculus [6] was “Active” in each case.
